Bioassay records deposited in PubChem by The Scripps Research Institute Molecular Screening Center.
A selection: hits, their analogues and other compounds. The true share with any hit is near 1.7%.
core dimer inh = blocks dimerization of HCV core protein. AID 1899. inhibition, % at 5 µM. 300,000 compounds, 0.33% hits. TR-FRET GST/Flag-core106 dimerization, 1536-well;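 active = inhibition above the mean of all tested compounds plus 3 SD, set per screening campaign, cut at about 45% in these data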
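System: GST/Flag-tagged HCV core106 proteins. Incubation: compound-protein-antibody incubation 4 h at 22.5 °C. Technique: HTRF with 340 nm excitation, 617/671 nm emission. Medium: KF-containing HEPES buffer, pH 7.45, DTT, CHAPS, BSA. Read-out: inhibition (%) from 671 over 617 nm ratio. Also added: Eu(K)-anti-GST 90 ng/mL plus XL665-anti-Flag 1 µg/mL.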
EBNA-1 inh = blocks EBNA-1 binding to DNA | EBNA-1 DNA binding, fluorescence polarization | inhibition, % at 14.8 µM | 300,000 compounds, 0.34% hits; in the data active = inhibition above about 28%
PP5 inh = blocks human protein phosphatase 5 activity. P53041. purified PP5c, OMFP substrate fluorescence. inhibition, % at 6.7 µM. 320,000 compounds, 0.18% hits. AID 1987;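 active = inhibition above the campaign's mean inhibition across all tested compounds plus 3 SD, cut at about 9.5% in these data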;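 note: 0% = DMSO only and 100% = 100 µM cantharidin control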
PP1 inh = PP1-alpha (human) inhibition in PP5 counter-screen | P62136 | purified PP1alpha, OMFP fluorescence | inhibition, % at 6.7 µM | 320,000 compounds, 0.9% hits | AID 2235;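 active = inhibition above the mean inhibition of all tested compounds plus 3 SD, computed separately for each screening campaign, cut at about 15% in these data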
Target sequence (P62136 whole entry, looked up): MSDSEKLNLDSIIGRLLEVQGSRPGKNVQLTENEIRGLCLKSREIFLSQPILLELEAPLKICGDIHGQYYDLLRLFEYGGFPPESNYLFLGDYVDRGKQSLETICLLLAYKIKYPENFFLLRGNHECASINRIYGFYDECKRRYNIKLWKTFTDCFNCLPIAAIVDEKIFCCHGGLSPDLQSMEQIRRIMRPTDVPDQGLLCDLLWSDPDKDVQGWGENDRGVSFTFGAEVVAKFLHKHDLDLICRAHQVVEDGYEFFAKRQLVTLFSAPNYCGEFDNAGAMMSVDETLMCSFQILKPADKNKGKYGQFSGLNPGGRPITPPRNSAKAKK
ZTA counter = counter-screen for EBNA-1 inhibitors: inhibitors of Epstein-Barr virus ZTA; P03206; ZTA-DNA binding, fluorescence polarization; inhibition, % at 11 µM; 320,000 compounds, 0.15% hits; AID 2234; in the data active = inhibition above about 33%
Target sequence (P03206 whole entry, looked up): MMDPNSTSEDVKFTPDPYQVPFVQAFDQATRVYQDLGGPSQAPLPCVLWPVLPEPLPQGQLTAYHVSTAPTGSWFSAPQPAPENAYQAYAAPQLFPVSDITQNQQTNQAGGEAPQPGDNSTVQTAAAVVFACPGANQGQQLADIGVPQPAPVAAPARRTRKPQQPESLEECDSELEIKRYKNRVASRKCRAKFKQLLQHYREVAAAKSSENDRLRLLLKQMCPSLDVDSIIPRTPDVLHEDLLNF
ZTA inh confirm = confirmation of Epstein-Barr virus ZTA DNA binding inhibitors; shares compounds with ZTA counter; Zta-ZRE DNA binding, fluorescence polarization; inhibition, % at 11.1 µM; 320 compounds, 30% hits; AID 2361;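 active = mean inhibition across triplicate runs above the hit threshold derived for the original primary screen, cut at about 33% in these data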;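 note: 0% = Zta with DMSO and 100% = wells lacking Zta protein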
EBNA1 counter = EBNA-1 DNA binding inhibition, counter-screen for ZTA | inhibition, % at 14.8 µM | fluorescence polarization | shares compounds with ZTA counter | 320 tested, under 10 active; call rule not given here
An asterisk follows results filed as active.

`CCN(CC)CCn1c(SCC(=O)Nc2ccc(F)cc2)nc2c(sc3ccccc32)c1=O` gave core dimer inh 4, EBNA-1 inh 6, PP5 inh 2, PP1 inh 1, ZTA counter 38*, ZTA inh confirm 24 and EBNA1 counter -6.
`COc1ccc(-n2nnc3c(=O)n(CC(=O)N4CCCc5ccccc54)cnc32)cc1` gave core dimer inh 6, EBNA-1 inh 15, PP5 inh 0, PP1 inh 1, ZTA counter 36*, ZTA inh confirm 3 and EBNA1 counter -8.
For CC(C)[C@H](NC(=O)c1c(F)cccc1F)C(=O)Nc1cccc(Br)c1 the results were core dimer inh 2, EBNA-1 inh -4, PP5 inh 0, PP1 inh 2 and ZTA counter -8.
COc1ccc(Cc2nnc(SCC(=O)N3CCCCC3)o2)cc1 was read as core dimer inh -15, EBNA-1 inh -2, PP5 inh 0, PP1 inh -1 and ZTA counter -6.
Cc1cc(Nc2cccc(F)c2)n2nc(C)nc2n1 was read as core dimer inh 6, EBNA-1 inh -2, PP5 inh 0, PP1 inh -5, ZTA counter 107*, ZTA inh confirm -9 and EBNA1 counter -8.
Cc1ccc2sc(NC(=O)CSc3nc(C)cc(C)c3C#N)nc2c1 was read as core dimer inh 5, EBNA-1 inh 11, PP5 inh 1, PP1 inh -1, ZTA counter 38*, ZTA inh confirm 0 and EBNA1 counter -7.
CC(C)OC(=O)c1cc(NC(=S)Nc2ccc([N+](=O)[O-])cc2)cc(C(=O)OC(C)C)c1 was read as core dimer inh 7, EBNA-1 inh 1, PP5 inh 2, PP1 inh -1, ZTA counter 52*, ZTA inh confirm -13 and EBNA1 counter -21.
`COc1ccc(C(=O)N(C)c2c(C)n(C)n(-c3ccccc3)c2=O)cc1OC` gave core dimer inh -2, EBNA-1 inh 7, PP5 inh -1, PP1 inh -3, ZTA counter 82*, ZTA inh confirm -10 and EBNA1 counter -2.
Screening CCc1ccc(Nc2c([N+](=O)[O-])c(=O)oc3ccccc23)cc1 returned core dimer inh 5, EBNA-1 inh -1, PP5 inh 0, PP1 inh -1 and ZTA counter 2.
`C=CCOc1ccc(/C=C2\SC(=S)N(N3CCOCC3)C2=O)cc1` gave core dimer inh 4, EBNA-1 inh 1, PP5 inh -1, PP1 inh 6, ZTA counter 41*, ZTA inh confirm 3 and EBNA1 counter -2.
`COc1ccc2oc(C(=O)OCC(=O)Nc3ccc(C(=O)N(C)C)cc3)c(C)c2c1` gave core dimer inh 10, EBNA-1 inh -5, PP5 inh 0, PP1 inh -1 and ZTA counter 12.
CCc1nnc(NS(=O)(=O)c2ccc(NC(=S)NC(=O)/C=C/c3ccccc3)cc2)s1 was read as core dimer inh 12, EBNA-1 inh 1, PP5 inh 4, PP1 inh 10, ZTA counter 37*, ZTA inh confirm 13 and EBNA1 counter 5.
For Cc1nnc(NC(=O)c2ccc(S(=O)(=O)N3CCCCC3C)cc2)o1 (stereo not given) the results were core dimer inh -2, EBNA-1 inh -8, PP5 inh 5, PP1 inh 13 and ZTA counter 0.
For O=C(Nc1ccccc1Sc1ccccc1)c1ccccc1F the results were core dimer inh 1, EBNA-1 inh -7, PP5 inh 1, PP1 inh 2, ZTA counter 37*, ZTA inh confirm -2 and EBNA1 counter -5.
`O=C(CCCN1C(=O)/C(=C\c2ccccc2)SC1=S)Nc1ccc(O)cc1` gave core dimer inh 7, EBNA-1 inh -5, PP5 inh 1, PP1 inh 0 and ZTA counter 10.
Screening CCc1nnc(NC(=O)CCC(=O)Nc2ccc(Cl)cc2)s1 returned core dimer inh 5, EBNA-1 inh 6, PP5 inh -2, PP1 inh 0 and ZTA counter 13.
Screening Cc1c(C)n(Cc2ccccc2)c2ncnc(NN)c12 returned core dimer inh -6, EBNA-1 inh 13, PP5 inh 0, PP1 inh 4, ZTA counter 39*, ZTA inh confirm -2 and EBNA1 counter 0.
COc1cc(/C=C2/CC/C(=C/c3ccc(O)c(OC)c3)C2=O)ccc1O was read as core dimer inh 27, EBNA-1 inh -1, PP5 inh 3, PP1 inh 8 and ZTA counter -10.
`Cc1ccc(CN(C)C(=O)c2ccccc2NC(=O)c2ccccc2)o1` gave PP5 inh -2, PP1 inh -4 and ZTA counter -2.
Screening CC(C)N1CCN(Cc2cn[nH]c2C2CCCCC2)CC1CCO (stereo not given) returned core dimer inh 1, EBNA-1 inh -18, PP5 inh -7, PP1 inh 9 and ZTA counter -1.
COc1ccc(-c2cn(Cc3ccc(C(=O)NCc4ccc(C)cc4)cc3)c(C(C)N)n2)cc1 (stereo not given) was read as core dimer inh 7, EBNA-1 inh 7, PP5 inh 1, PP1 inh 7 and ZTA counter 10.
For COC(=O)CSc1nnc([C@H](Cc2ccccc2)NC(=O)OC(C)(C)C)o1 the results were core dimer inh -5, EBNA-1 inh 5, PP5 inh 0, PP1 inh 1, ZTA counter 90*, ZTA inh confirm 0 and EBNA1 counter -4.
For O=S(=O)(NCCSc1ccc(Cl)cc1)c1ccc2c(c1)OCCO2 the results were core dimer inh 10, EBNA-1 inh 3, PP5 inh 6, PP1 inh 1, ZTA counter 33*, ZTA inh confirm 8 and EBNA1 counter -1.
`COc1cc(/C=C2\COC/C(=C\c3ccc(O)c(OC)c3)C2=O)ccc1O` gave core dimer inh 11, EBNA-1 inh 8, PP5 inh 1, PP1 inh 0, ZTA counter 52*, ZTA inh confirm 42* and EBNA1 counter -11.
COc1cccc(CNC(=O)CCS(=O)(=O)c2ccccc2Cl)c1 was read as PP5 inh -2, PP1 inh -2 and ZTA counter -2.
Screening Cc1ccc(-n2[nH]c(C)c(C=Nc3ccc4[nH]c(=O)[nH]c4c3)c2=O)cc1C returned core dimer inh -4, EBNA-1 inh -7, PP5 inh 3, PP1 inh 3, ZTA counter 52*, ZTA inh confirm 14 and EBNA1 counter -2.
